The results in this text go back to ChEMBL document CHEMBL1147446, “Antagonists of human CCR5 receptor containing 4-(pyrazolyl)piperidine side chains. Part 3: SAR studies on the benzylpyrazole segment” (Bioorg Med Chem Lett, 2004).

Data set [1] can be described thus: Half life in dog (dosed as a mixture of five compounds at 0.5 mpk each via iv only). Format: ADME, organism-based, Canis lupus familiaris. The conditions noted are these: in vivo. Put shortly:
(§1)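 Dogs received a five-compound cassette by iv only, 0.5 mpk of each compound.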

For data set [2], the system named is Canis familiaris. The experiment in a line: […] AUCN in dog ( (dosed as a mixture of five compounds at 0.5 mpk each via iv only). As to conditions: in vivo. The format is ADME, organism-based, Canis lupus familiaris.
Data set [3] can be described thus: Plasma clearance in dog (dosed as a mixture of five compounds at 0.5 mpk each via iv only). Format: ADME, organism-based, Canis lupus familiaris. The conditions noted are these: read-out: Clp. Put shortly:
as §1

The target of data set [4] is C-C chemokine receptor type 5 (Homo sapiens, UniProt P51681). Nature of the data set: Inhibitory concentration for displacement of [125I]-MIP-1 alpha from recombinant human CC chemokine receptor 5 (CCR5) expressed in CHO cell. Format: cell-based. Put shortly:
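Competitive binding to CCR5 on CHO cell membranes, read as displacement of [125I]-labeled MIP-1α. IC50 values are means of triplicate determinations. Standard errors were normally <15% within an assay. Assay-to-assay variation was within ±2-fold, judged from a standard compound.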

The target of data set [5] is T1, D(3) dopamine receptor (Homo sapiens, UniProt P35462). The experiment in a line: (§2) Inhibitory activity against human dopamine receptor D3 at 10 uM.
Data set [6] deals with T2, Sodium-dependent dopamine transporter (Homo sapiens, UniProt Q01959). Nature of the data set: (§3) Inhibitory activity against human dopamine transporter at 10 uM.
The subject of data set [7] is HeLa. Nature of the data set: Antiviral activities in a cell culture HIV-1 infectivity inhibition assay using HeLa cells plus 50% normal human serum. Format: functional.
Data set [8] deals with Sodium-dependent noradrenaline transporter (Homo sapiens) (UniProt P23975). Nature of the data set: Inhibitory activity against human adrenergic norepinephrine transporter at 10 uM.
For data set [9], the species on record is Rattus norvegicus. The experiment in a line: (§4) Inhibitory activity against rat Na+ channel site 2 at 10 uM.
A short description of data set [10]: In vitro antiviral activity using peripheral blood mononuclear cell (PBMC) HIV-1 spread assay. Format: functional. The conditions noted are these: Homo sapiens.
Data set [11] in a line: In vitro antiviral activity using peripheral blood mononuclear cell (PBMC) HIV-1 spread assay in presence of 50% normal human serum. The format is functional.
Data set [12] concerns the target L-type calcium channel, benzothiazepine site (Rattus norvegicus, UniProt P22002+P27732+Q02485). Nature of the data set: Inhibition of binding to rat L-type Calcium channel benzothiazepine site at 10 uM. The format is functional.
The test system of data set [13] is HeLa. The experiment in a line: Antiviral activities in a cell culture HIV-1 infectivity inhibition assay using HeLa cells. Format: functional. The conditions noted are these: Homo sapiens.
Data set [14] concerns the target T1, D(3) dopamine receptor. The data set is described as §2. This is another data set of the same source.
For data set [15], the target named is T2, Sodium-dependent dopamine transporter. Described as §3. This is another data set of the same source.
Data set [16] in a line: as §4.
Data set [17] is described as follows: in vivo. The conditions noted are these: rat, plasma.
Data set [18] in a line: in vivo. As to conditions: rat.
Data set [19] is described as follows: in vivo. As to conditions: rat. This is another data set of the same source.
The subject of data set [20] is Canis familiaris. The experiment in a line: […] AUCN in dog (dosed as a mixture of five compounds at 0.5 mpk each via iv only). The format is ADME, organism-based, Canis lupus familiaris. As to conditions: in vivo.
The target in data set [21] is Voltage-gated inwardly rectifying potassium channel KCNH2 (Homo sapiens, UniProt Q12809). The experiment in a line: Binding affinity against hERG Voltage-gated potassium channel subunit Kv11.1.
The test system of data set [22] is Canis familiaris. The experiment in a line: Oral AUCN in dog (dosed at 0.5 mpk iv ). As to conditions: in vivo, 0.5 mg/kg.
The nature of data set [23]: in vivo. As to conditions: dog.
A short description of data set [24]: in vivo. The conditions noted are these: dog, plasma, iv, 0.5 mg/kg.
Data set [25] has as its system HeLa. The experiment in a line: Inhibition of HIV-1 infectivity using BAL-1 strain against HeLa cell line was determined. Format: functional. The conditions noted are these: Homo sapiens.

Sodium-dependent noradrenaline transporter (Homo sapiens), sequence (P23975 whole entry): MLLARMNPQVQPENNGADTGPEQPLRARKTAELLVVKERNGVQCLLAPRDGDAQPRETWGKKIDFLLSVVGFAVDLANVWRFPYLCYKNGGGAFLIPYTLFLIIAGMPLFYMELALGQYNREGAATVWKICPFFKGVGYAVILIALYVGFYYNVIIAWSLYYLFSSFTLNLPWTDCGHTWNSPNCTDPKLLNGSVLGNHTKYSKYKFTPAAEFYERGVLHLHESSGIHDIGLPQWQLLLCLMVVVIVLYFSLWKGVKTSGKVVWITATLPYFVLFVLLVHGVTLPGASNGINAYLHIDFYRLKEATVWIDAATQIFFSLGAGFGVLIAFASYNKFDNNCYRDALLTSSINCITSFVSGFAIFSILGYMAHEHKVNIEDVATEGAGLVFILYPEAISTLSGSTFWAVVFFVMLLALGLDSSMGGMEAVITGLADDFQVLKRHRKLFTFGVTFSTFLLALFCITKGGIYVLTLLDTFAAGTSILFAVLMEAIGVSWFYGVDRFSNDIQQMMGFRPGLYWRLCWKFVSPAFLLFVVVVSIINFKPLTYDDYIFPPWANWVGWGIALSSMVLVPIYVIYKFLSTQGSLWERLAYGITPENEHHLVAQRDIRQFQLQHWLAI
T2 sequence (Q01959 whole entry): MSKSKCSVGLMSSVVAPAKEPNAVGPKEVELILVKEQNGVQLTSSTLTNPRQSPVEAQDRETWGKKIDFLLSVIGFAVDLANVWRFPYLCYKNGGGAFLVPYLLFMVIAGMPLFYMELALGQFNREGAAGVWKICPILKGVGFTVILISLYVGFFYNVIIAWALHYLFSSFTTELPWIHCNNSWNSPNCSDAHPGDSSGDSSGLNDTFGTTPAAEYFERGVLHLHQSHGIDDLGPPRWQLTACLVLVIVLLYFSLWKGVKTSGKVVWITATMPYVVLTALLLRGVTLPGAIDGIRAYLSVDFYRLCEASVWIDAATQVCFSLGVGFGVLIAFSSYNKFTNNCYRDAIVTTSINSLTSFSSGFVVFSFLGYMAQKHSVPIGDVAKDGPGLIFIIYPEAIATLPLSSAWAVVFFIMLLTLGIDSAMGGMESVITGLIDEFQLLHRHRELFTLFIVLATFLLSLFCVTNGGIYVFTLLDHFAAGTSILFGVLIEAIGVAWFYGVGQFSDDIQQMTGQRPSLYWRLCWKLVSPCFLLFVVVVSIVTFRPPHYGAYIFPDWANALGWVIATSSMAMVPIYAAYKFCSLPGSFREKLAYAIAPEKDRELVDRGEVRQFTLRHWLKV
T1 sequence (P35462 whole entry): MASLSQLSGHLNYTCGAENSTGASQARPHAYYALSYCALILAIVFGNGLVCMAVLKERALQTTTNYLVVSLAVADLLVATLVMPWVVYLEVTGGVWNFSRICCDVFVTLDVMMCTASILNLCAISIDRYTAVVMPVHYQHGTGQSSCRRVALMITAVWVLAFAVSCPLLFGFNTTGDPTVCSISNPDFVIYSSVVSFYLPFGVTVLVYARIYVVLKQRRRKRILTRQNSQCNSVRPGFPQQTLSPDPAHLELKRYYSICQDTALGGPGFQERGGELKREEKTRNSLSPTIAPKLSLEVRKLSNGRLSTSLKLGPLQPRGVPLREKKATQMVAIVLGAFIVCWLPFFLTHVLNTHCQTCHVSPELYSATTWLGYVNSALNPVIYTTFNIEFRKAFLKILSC
C-C chemokine receptor type 5, sequence (P51681 whole entry): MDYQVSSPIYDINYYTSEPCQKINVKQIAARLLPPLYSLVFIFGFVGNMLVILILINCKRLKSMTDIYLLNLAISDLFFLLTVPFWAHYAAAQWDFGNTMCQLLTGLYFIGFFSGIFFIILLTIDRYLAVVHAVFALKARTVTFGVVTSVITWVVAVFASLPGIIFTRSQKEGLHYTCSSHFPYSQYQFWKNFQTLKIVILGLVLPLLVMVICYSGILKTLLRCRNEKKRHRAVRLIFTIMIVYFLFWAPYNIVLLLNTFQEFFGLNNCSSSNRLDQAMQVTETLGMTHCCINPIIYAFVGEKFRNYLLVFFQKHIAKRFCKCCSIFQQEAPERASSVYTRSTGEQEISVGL
Voltage-gated inwardly rectifying potassium channel KCNH2, sequence (Q12809 whole entry): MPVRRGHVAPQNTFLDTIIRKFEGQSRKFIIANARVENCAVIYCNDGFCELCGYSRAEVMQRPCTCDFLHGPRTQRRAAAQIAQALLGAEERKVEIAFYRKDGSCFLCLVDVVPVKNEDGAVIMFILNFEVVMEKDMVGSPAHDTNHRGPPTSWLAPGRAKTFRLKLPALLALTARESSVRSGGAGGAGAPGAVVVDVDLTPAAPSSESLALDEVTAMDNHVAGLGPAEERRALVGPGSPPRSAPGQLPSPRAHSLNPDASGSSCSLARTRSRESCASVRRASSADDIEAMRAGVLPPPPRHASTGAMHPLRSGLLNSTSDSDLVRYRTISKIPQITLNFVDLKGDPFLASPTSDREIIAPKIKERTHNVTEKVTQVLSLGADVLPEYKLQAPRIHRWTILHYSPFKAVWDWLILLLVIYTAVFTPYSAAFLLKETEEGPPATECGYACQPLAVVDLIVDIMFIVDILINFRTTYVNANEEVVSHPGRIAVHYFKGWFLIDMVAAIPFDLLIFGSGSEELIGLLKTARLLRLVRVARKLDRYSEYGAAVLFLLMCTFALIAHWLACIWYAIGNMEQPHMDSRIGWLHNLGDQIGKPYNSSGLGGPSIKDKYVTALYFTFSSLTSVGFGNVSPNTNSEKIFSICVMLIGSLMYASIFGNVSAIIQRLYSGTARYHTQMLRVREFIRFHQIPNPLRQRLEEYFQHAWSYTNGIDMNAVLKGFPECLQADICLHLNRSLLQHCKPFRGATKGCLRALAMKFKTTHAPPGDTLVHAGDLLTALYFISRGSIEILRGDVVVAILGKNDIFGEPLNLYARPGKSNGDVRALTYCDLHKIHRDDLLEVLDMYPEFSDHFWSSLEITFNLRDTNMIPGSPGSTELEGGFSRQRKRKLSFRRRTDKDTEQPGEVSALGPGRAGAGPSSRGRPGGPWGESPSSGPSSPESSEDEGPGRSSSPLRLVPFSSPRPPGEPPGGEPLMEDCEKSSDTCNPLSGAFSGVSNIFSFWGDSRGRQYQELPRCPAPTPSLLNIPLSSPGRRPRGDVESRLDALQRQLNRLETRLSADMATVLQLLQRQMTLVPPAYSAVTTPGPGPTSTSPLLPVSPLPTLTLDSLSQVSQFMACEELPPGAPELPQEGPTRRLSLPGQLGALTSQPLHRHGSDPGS

Regarding `CCn1nc(Cc2ccc(S(C)(=O)=O)cc2)cc1C1CCN(C[C@H]2CN([C@@H](C(=O)O)C(C)(C)C)C[C@@H]2c2cccc(F)c2)CC1`, the half-life in [1] is 0.55 h. Moreover, in data set [2], the “AUC N” value is 0.24 uM hr dose-1. Besides, the clearance in data set [3] worked out at 108 mL/min/kg. Besides, the half-maximal inhibitory concentration (IC50) in [4] is 1.6 nM. Besides, the inhibition in data set [5] was determined as 39%; in [6], 36%; in data set [8], 13%; in [9], 7%. The IC90 in [7] is 11 nM; in data set [13], under 0.14 nM. The IC95 came out at 6.2 nM in [10] and 8.1 nM in data set [11]. Further, the inhibition at 10 µM in data set [12] stood at 15%.

As for `CC[C@H](C)[C@H](C(=O)O)N1C[C@H](CN2CCC(c3cc(Cc4ccc(OC(F)(F)F)cc4)nn3CC)CC2)[C@@H](c2cccc(F)c2)C1`, the half-life in data set [1] is 3.1 h; in data set [19], 2.3 h. Further, in [2], the “AUC N” value was determined as 6.8 uM hr dose-1. The clearance was determined as 3.8 mL/min/kg in data set [3] and 8.8 mL/min/kg in data set [17]. Moreover, the IC50 worked out at 1.1 nM in [4], 2700 nM in [14], 3600 nM in data set [15] and 1200 nM in data set [16]. The IC90 in [7] was 33 nM; in data set [13], 0.4 nM. In data set [8], the inhibition was 42%. Moreover, the IC95 in [10] was found to be 2.5 nM; in data set [11], 20 nM. Further, the inhibition at 10 µM in data set [12] was found to be 46%. Further, the bioavailability in [18] was determined as 41%.

Consider `CC[C@H](C)[C@H](C(=O)O)N1C[C@H](CN2CCC(c3cc(Cc4ccc(OC)c(OC)c4)nn3CC)CC2)[C@@H](c2cccc(F)c2)C1`, for which the half-inhibitory concentration (IC50) in data set [4] is 1.5 nM; in data set [16], 7200 nM. Further, the inhibition in [5] is 35%; in data set [6] it was -4%; in data set [8] it was 15%. The IC90 in data set [7] came out at 33 nM; in data set [13], 0.4 nM. In addition, the inhibition at 10 µM in data set [12] came out at 36%.

With `CCn1nc(Cc2ccc(C(F)(F)F)cc2)cc1C1CCN(C[C@H]2CN([C@@H](C(=O)O)C(C)(C)C)C[C@@H]2c2cccc(F)c2)CC1`, the half-life in [1] was 2.8 h. For the same molecule, in data set [20], the “AUC N” value was determined as 4.9 uM hr dose-1. Besides, in data set [3], the clearance was found to be 5.5 mL/min/kg. For the same molecule, in [4], the IC50 stood at 0.3 nM. In addition, the IC90 in data set [7] is 33 nM; in data set [13] it was 0.4 nM.

`CCOc1ccc(Cc2cc(C3CCN(C[C@H]4CN([C@@H](C(=O)O)C(C)(C)C)C[C@@H]4c4cccc(F)c4)CC3)n(CC)n2)cc1`: the half-life in [1] is 1.8 h; in data set [19], 1.4 h. In addition, the “AUC N” value in data set [2] turned out to be 2.3 uM hr dose-1. Besides, the clearance in data set [3] is 13 mL/min/kg; in data set [17], 1.7 mL/min/kg. Further, the IC50 in [4] worked out at 0.9 nM. The figures for the IC90 in [7] and in [13] were 33 nM and 0.4 nM, respectively. Also, the bioavailability in [18] was 68%.

Take `CCn1nc(Cc2ccc(C#N)cc2)cc1C1CCN(C[C@H]2CN([C@@H](C(=O)O)C(C)(C)C)C[C@@H]2c2cccc(F)c2)CC1`: the IC50 in [4] was determined as 1.3 nM; in data set [14], 4000 nM. In addition, the inhibition is 17% in data set [6], 23% in [8] and 44% in data set [9]. Besides, the IC90 in [7] is 3.7 nM; in data set [13], under 0.14 nM. For the same molecule, the inhibition at 10 µM in [12] came out at 1%.

Turning to `CCn1nc(Cc2ccccc2)cc1C1CCN(C[C@H]2CN([C@@H](C(=O)O)C(C)C)C[C@@H]2c2cccc(F)c2)CC1`, the inhibition in data set [5] was determined as 45%; in [6], 15%; in data set [8], 21%; in data set [9], 32%. For the same molecule, the IC90 in [7] came out at 300 nM. In addition, the inhibition at 10 µM in data set [12] is -3%. The half-life in data set [19] is 1.4 h.

For the molecule `CC[C@H](C)[C@H](C(=O)O)N1C[C@H](CN2CCC(c3cc(Cc4ccccc4)nn3CC)CC2)[C@@H](c2cccc(F)c2)C1`, the IC90 in data set [7] is 100 nM. For the same molecule, the affinity in [21], expressed as Ki, was 30000 nM. Moreover, the bioavailability in [18] was determined as 13%. The same molecule showed a half-life in data set [19] of 0.54 h.

Regarding `CCn1nc(Cc2ccc(OC)c(OC)c2)cc1C1CCN(C[C@H]2CN([C@@H](C(=O)O)C(C)(C)C)C[C@@H]2c2cccc(F)c2)CC1`, the results for the half-life in [1] and in data set [19] were 2.1 h and 1.1 h, respectively. In addition, in data set [2], the “AUC N” value is on record as 1.9 uM hr dose-1. Also, the clearance in [3] is 14 mL/min/kg; in data set [17], 2.1 mL/min/kg. Moreover, the IC50 amounted to 1.2 nM in data set [4] and 3200 nM in [16]. For the same molecule, the inhibition in data set [5] is 44%; in data set [6], 9%; in [8], 3%. Also, the IC90 in data set [7] is 11 nM; in data set [13], under 0.14 nM. Moreover, the 95% effect concentration (IC95) in [10] worked out at 1.6 nM; in data set [11], 31 nM. The inhibition at 10 µM in [12] is -8%. Moreover, in data set [18], the bioavailability was 33%.

For `CC[C@@H](C)[C@H](C(=O)O)N1C[C@H](CN2CCC(c3cc(Cc4ccc(C#N)cc4)nn3CC)CC2)[C@@H](c2cccc(F)c2)C1`, the IC50 in data set [4] was 1.3 nM. Also, the IC90 in [7] was 33 nM; in [13], 0.4 nM. This molecule yielded a clearance in data set [17] of 9.8 mL/min/kg. This molecule also gave a bioavailability in [18] of 3.1%. This molecule also showed a half-life in data set [19] of 0.74 h.

Consider `CCn1nc(Cc2ccccc2)cc1C1CCN(C[C@H]2CN([C@@H](C(=O)O)C(C)(C)C)C[C@@H]2c2cccc(F)c2)CC1`, for which the half-life in data set [1] was 0.75 h; in data set [23], 0.64 h. The “AUC N” value in [20] is 1.2 uM hr dose-1; in data set [22], 2.3 µM hr dose-1. For the same molecule, the clearance in data set [3] stood at 25 mL/min/kg; in [24] it was 13 mL/min/kg. In addition, the 90% effect concentration (IC90) in [7] was determined as 100 nM.

In data set [25], `CCn1nc(Cc2ccccc2)cc1C1CCN(C[C@H]2CN([C@@H](C(=O)O)C3CCCCC3)C[C@@H]2c2ccccc2)CC1` displayed a 90% effect concentration (IC90) of 0.4 nM.

For `CC[C@H](C)[C@H](C(=O)O)N1C[C@H](CN2CCC(c3cc(Cc4ccc(OC(C)(C)C)cc4)nn3CC)CC2)[C@@H](c2cccc(F)c2)C1`, in [4], the IC50 came out at 1.3 nM. The IC90 was 11 nM in [7] and under 0.14 nM in data set [13]. In addition, the clearance in data set [17] is 4 mL/min/kg. The bioavailability in data set [18] is 76%. The molecule also showed a half-life in data set [19] of 1.1 h.

As to `CCn1nc(Cc2ccc(-c3ccccc3)cc2)cc1C1CCN(C[C@H]2CN([C@@H](C(=O)O)C3CCCCC3)C[C@@H]2c2cccc(F)c2)CC1`, the IC50 in data set [4] turned out to be 0.3 nM. Moreover, the IC90 in data set [7] was 11 nM; in data set [13], 0.4 nM. The same molecule yielded a Ki in data set [21] of 400 nM. In data set [17], this molecule showed a clearance of 5.3 mL/min/kg. This molecule yielded a bioavailability in data set [18] of 18%. This molecule also had a half-life in data set [19] of 1.3 h.

With `CCn1nc(Cc2ccc(OC3CCC3)cc2)cc1C1CCN(C[C@H]2CN([C@@H](C(=O)O)C(C)(C)C)C[C@@H]2c2cccc(F)c2)CC1`, the IC50 in data set [4] amounted to 0.7 nM. Also, the IC90 in data set [7] worked out at 33 nM; in [13], 0.4 nM. The molecule also had a clearance in data set [17] of 0.62 mL/min/kg. In data set [18], this molecule returned a bioavailability of 65%. Moreover, the half-life in [19] is 3.5 h.

With `CC[C@H](C)[C@H](C(=O)O)N1C[C@H](CN2CCC(c3cc(Cc4ccc(C(C)C)cc4)nn3CC)CC2)[C@@H](c2cccc(F)c2)C1`, in data set [4], the IC50 came out at 0.3 nM. The IC90 in [7] is 11 nM; in [13], under 0.14 nM. The clearance in [17] is 3.3 mL/min/kg. The same molecule had a bioavailability in data set [18] of 19%. In data set [19], this molecule gave a half-life of 1.18 h.
